The data set is described as follows: Toxicity liver stage against HepG2, at 10uM. Format: cell-based. Set-up: test concentration 10 uM, cell line HepG2-A16-CD81EGFP. As to conditions: human, HepG2-A16-CD81EGFP cells; read-out: INHIBITION
Put shortly:
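Uninfected HepG2-A16-CD81EGFP cells, 3 × 10^3 per well, 1536-well, plated on prespotted compound at 10 μM final, parasite-free screening media added to match infected plates; puromycin 10 μM positive, DMSO 0.5% negative; run in parallel with 48 h PbLuc assay at 37 °C, 5% CO2; viability by CellTiter-Glo luminescence, normalized to controls.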

For the compound `CC[C@@H]1N(C)CCC[C@]12CCC(=O)N2Cc1ccncc1`, the cytotoxicity at 10 µM was 3.67%.
For `CN(Cc1ccco1)c1ccc(-c2nccn2C)nn1` the value was -0.447%; for `COCCc1nnc(NC(=O)CCCc2ccccc2)o1`, -4.34%.
For `CN1C(=O)C(c2ccccc2)CC12CCN(CCO)CC2` (configuration not stated) the value was 5.12%; for `CC(NS(C)(=O)=O)c1nc(-c2ccc(Br)cc2)no1` (configuration not stated), 4.29%.
For `COc1cccc2c1ccn2CCNC(=O)CCNc1ncccn1`, the cytotoxicity at 10 µM was -6.27%.
For `O=S(=O)(c1ccc(Cl)cc1)N1CCC(OCc2ccccn2)C1` (configuration not stated) the value was 1.48%.
Consider `FC(F)(F)CN1CCC(CNc2nc3ccccc3o2)C1` (configuration not stated), for which the cytotoxicity at 10 µM stood at 2.7%.
As to `c1ccc(CCNc2ncnc3c2CCN(Cc2c[nH]cn2)CC3)cc1`, the cytotoxicity at 10 µM turned out to be 3.16%.
As for `CC(C(=O)Nc1ccccc1F)S(C)(=O)=O` (configuration not stated), the cytotoxicity at 10 µM is -5.27%.
In the case of `CCn1ccnc1C1CCN(C(=O)C(O)c2ccc(OC)cc2)CC1` (configuration not stated), the cytotoxicity at 10 µM is 0.171%.
In the case of `O=C(Nc1cnn(CC(=O)N2CCCO2)c1)c1ccccc1` it was -0.134%; in that of `Cn1cccc1C(=O)N1C[C@@H]2COC[C@]2(CNS(C)(=O)=O)C1`, 4.38%; in that of `CCc1c(O)nc2nc(N3CCOCC3)nn2c1C`, 10.8%.
For `Cc1ccc(-c2nc(CN3CCCC(Cn4cncn4)C3)cs2)o1` (configuration not stated) the value was -22.2%; for `CCn1ccnc1CN1CCN(CC(O)c2ccco2)CC1` (configuration not stated), -4.57%; for `CCN(C(C)=O)C1CCN(c2nccc(CCC(F)(F)F)n2)C1` (configuration not stated), -4.39%.
For the compound `Cc1ccc(CC(NC(=O)CCS(C)(=O)=O)c2ccccn2)cc1` (configuration not stated), the cytotoxicity at 10 µM was -11%.
Take `COc1ccc(CN2CCC(O)CC2)c(OC)c1`: the cytotoxicity at 10 µM was -9.18%.
For `Cc1nccn1CCN(C)c1cc(C(C)C)nc2ccnn12` the value was -3.88%; for `CCCOc1ccc(CNC(=O)N2CCC(C(N)=O)C2)cc1` (configuration not stated), -5.87%; for `CN(Cc1nnc(C2CC2)n1C)S(=O)(=O)Cc1ccccc1F`, 16.8%.
In the case of `COc1c(C)cnc(CN(C)C2CCCCC2)c1C` it was 20.5%; in that of `CCn1nc(C)c2ncnc(NCC(=O)N3CCOCC3)c21`, 3.54%; in that of `CC(C)NC(=O)c1sc2ccccc2c1C1CCC(CN)CC1` (configuration not stated), -3.28%.
As to `Cc1cc(C(=O)NCCN2CCCc3ccccc32)[nH]n1`, the cytotoxicity at 10 µM turned out to be 0.868%.
For `CCn1nc(CC(C)C)cc1C(=O)NCc1c(C)cc(C)nc1OC` the value was 1.66%; for `COc1c(CNCc2ccnc(N(C)C)c2)c(C(C)C)nn1C`, -6.3%.
Regarding `Clc1ccccc1C1(c2ccnc(-c3ccncc3)n2)CCNCC1`, the cytotoxicity at 10 µM was -8.16%.
For `CCOCCCNCc1cc(O)c2cc(C)ccc2n1` the value was -11.1%; for `CCCS(=O)(=O)NC1CCc2c(ccc(=O)n2CC2CC2)C1` (configuration not stated), -67.3%; for `Cc1nn(C)c(C)c1CCC(=O)NCc1cccnc1OC1CCCC1`, -4.38%.
In the case of `Cc1cc(C)cc(OCCN(C)C2CCOC2=O)c1` (configuration not stated) it was -143%; in that of `Cn1c(-c2ccc(F)cc2)cn2cc(C(=O)N3CCC(N)C3)nc2c1=O` (configuration not stated), 4.43%.
For `O=C1COC2(CCN(Cc3cccs3)CC2)CN1c1ccsc1` the value was -125%.
As to `Cc1cnn(CC2CCCN2C(=O)c2cccc3[nH]ncc23)c1` (configuration not stated), the cytotoxicity at 10 µM was -10.8%.
For `CNc1nc(CN2C[C@@H](NC(C)=O)[C@H](c3ccc(C)o3)C2)cs1` the value was -42.4%.
For the compound `N#Cc1nccnc1N1CCC(COCc2ccccc2)C1` (configuration not stated), the cytotoxicity at 10 µM is 7.78%.
In the case of `COCCN1CCN(Cc2coc(-c3ccccc3Cl)n2)CC1`, the cytotoxicity at 10 µM is -1.67%.
With `Cc1ccc(-c2ncc(C(=O)N3CCC[C@H](N)C3)c(O)n2)cc1`, the cytotoxicity at 10 µM is -7.14%.
In the case of `COCC(=O)N1C[C@H](N(C)Cc2cncnc2)[C@H]2OCCC[C@H]21` it was -99.2%; in that of `COC(=O)C1CCN(C(=O)c2ccc(N(C)S(C)(=O)=O)c(C)c2)CC1`, -1.18%.
In the case of `CC(C)N1CCc2ncn(C(C)C)c2C1C(=O)NCCN1CCCC1` (configuration not stated) it was 3.11%.
Consider `Cn1cc(C#N)cc1C(=O)Nc1ccc(CN2CCOCC2)cn1`, for which the cytotoxicity at 10 µM was -6.68%.
For `CCOC1CCN(C(=O)c2csc(S(N)(=O)=O)c2)CC1` the value was -11.4%; for `CCc1ccc(NC(=O)c2cnc(N3CCN(C)CC3)nc2C)cc1`, -15%.
For `Cc1nn(C)c2nc(N(C)CC3CCN(CC(C)C)C3)sc12` (configuration not stated), the cytotoxicity at 10 µM is -8.13%.
For `CCn1nc(C)c(CNC(=O)c2nnc3ccccc3n2)c1C` the value was 5.81%.
Take `O=C(c1nc2c(s1)CCCN2C(=O)C1CC1)N1CCOCC1`: the cytotoxicity at 10 µM was determined as 4.96%.
Take `CCc1ccc(NC(=O)N2C[C@@H]3C[C@H](C(=O)NC4CCC4)[C@H](C2)O3)cc1`: the cytotoxicity at 10 µM was -2.25%.
In the case of `CC(=O)N(Cc1ncc(C)o1)C1CCN(CCCc2cnn(C)c2)C1` (configuration not stated) it was 8.11%; in that of `CCn1cnnc1CNC(=O)N(C)Cc1ccc(Cl)cc1Cl`, -17.7%; in that of `CCc1noc(C2CCCCN2C(=O)c2nnc3ccccc3n2)n1` (configuration not stated), 0.795%.
As to `CCOc1ccc(C(=O)NCCCNc2ncccn2)cc1`, the cytotoxicity at 10 µM amounted to 11.5%.
Take `O=C(CCO)N[C@H]1CN(CC2CCC2)C[C@@H]1c1ccccc1`: the cytotoxicity at 10 µM is -0.447%.
Turning to `COc1cccc(-c2csc(Cn3ccc(=O)[nH]c3=O)n2)c1`, the cytotoxicity at 10 µM was 3.57%.
For the compound `COCCOc1ccccc1C(=O)N1CCCCC1c1nccs1` (configuration not stated), the cytotoxicity at 10 µM came out at 0.642%.
`Cc1nccnc1C1CCN(C2CCCC2O)CC1` (configuration not stated): the cytotoxicity at 10 µM was -1.35%.
In the case of `CNc1cc(C(=O)NCCC2=CSC3=NCCCN23)ccn1`, the cytotoxicity at 10 µM turned out to be 8.71%.
For `CN(C)S(=O)(=O)N1C[C@H]2CCC[C@@]2(COCc2cccnc2)C1` the value was 9.19%.
In the case of `COC(=O)CN1CCSC(c2ccccc2)C1` (configuration not stated) it was 17.8%; in that of `O=C1CCC2(CCN(CC[C@H](O)c3ccccc3)CC2)CN1CCO`, -4%.
For `COc1ccc(CC(=O)NCCCc2nnc3nc(C)cc(C)n23)cc1` the value was 4.45%; for `O=C(COc1ccc2c(c1)CCCC2=O)NCc1ccco1`, 3.39%.
Consider `Cc1noc(C)c1CCC(=O)NCC1(O)CCCN(c2ccccn2)C1` (configuration not stated), for which the cytotoxicity at 10 µM was -3.95%.
With `CCN(C(=O)c1cc2c([nH]c1=O)CCCC2=O)C1CCCCC1`, the cytotoxicity at 10 µM is -4.07%.
In the case of `CN(Cc1ccccn1)C(=O)c1cc(CN2CCC(O)CC2)on1`, the cytotoxicity at 10 µM was determined as 0.852%.
In the case of `CC(C)(C)OC(=O)N1CCC(NCc2cnn(C(C)(C)C)c2)CC1` it was 4.85%; in that of `CCN1C(=O)CCC12CCCN(Cc1nccs1)CC2` (configuration not stated), -0.413%; in that of `CN(C)CC1(O)CCN(C(=O)Cc2ccc3c(c2)CCCC3)C1` (configuration not stated), -7.75%.
Regarding `COc1ccc(CNc2cccnc2-n2cccn2)cc1OC`, the cytotoxicity at 10 µM turned out to be 7.25%.
For `Cc1nc(CN2CCCC2c2[nH]ncc2C(=O)N(C)C)cs1` (configuration not stated) the value was -0.722%.

The values are drawn from ChEMBL document CHEMBL4513216, “Probing the Open Global Health Chemical Diversity Library for Multistage-Active Starting Points for Next-Generation Antimalarials” (ACS Infect Dis, 2020).
